Bioassay records: PubChem BioAssay, several laboratories
An excerpt weighted towards active compounds, which were near 2.1% of everything screened.
Hck-Nef inh = blocks Nef-activated human Hck kinase. AID 463187. 220,000 compounds, 0.68% hits. inhibition, % at 20 µM. Recombinant Hck-YEEI plus Nef, Z-Lyte FRET kinase assay. P08631;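 active means Hck-Nef kinase inhibition above about 50%, limit read from the data; inactive means inhibition below that limit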;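 further: 0% = DMSO with Hck plus Nef and 100% = Hck alone without Nef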
RanGTP-Imp inh = disruptors of Ran-importin-beta complex formation – biochemical, FRET, CFP-Ran, YFP-importin-beta, homogeneous, primary screen. cell-free CFP-Ran/YFP-importin-beta FRET ratio. inhibition, % (concentration not given with the values). AID 2216. 300,000 compounds, 1.1% hits;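 active means more than half of the replicate wells show a fall in the fluorescence ratio signal beyond about 16%, limit read from the data, passing the limit was not always enough; inconclusive means exactly half of the replicate wells pass the set limit; inactive means fewer than half of replicates pass the limit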;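 further: 0% = DMSO wells and 100% = Ran loaded with GDP instead of GTP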
pCIP destab = p/CIP protein destabilization; Q05BA5; F442A p/CIP-EGFP cells, EGFP fluorescence, 16 h; decrease of EGFP signal, % at 10 µM; 290,000 compounds, 0.01% hits; AID 1984;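 active means EGFP signal decrease of at least 30% at 10 µM or well 3 SD below plate mean, unless failing retest; inactive means the rest, including hits failing retest or dose response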
Runt-SMMHC FRET = blocks binding of human RUNX1 Runt domain to CBFb-SMMHC; inhibition, % at 20 µM; 220,000 compounds, 0.74% hits; Q01196+Q13951; AID 1434; Cerulean-Runt/Venus-CBFb-SMMHC FRET ratio 530/480, 1 h;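 active means mean inhibition across duplicate retests at 20 µM reaching about 50%, limit read from the data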;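 further: 0% = DMSO wells and 100% = wells with excess untagged CBFb-SMMHC; inhibitors lower the FRET ratio by blocking Runt binding to CBFb-SMMHC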
DSG3 Ab inh = blocks pemphigus antibody binding to human desmoglein-3; P32926; DSG3-coupled beads, scFv-anti-DSG3-GFP binding, flow cytometry; active compounds read low; binding (percent of control), % at 10 µM; 310,000 compounds, 0.48% hits; AID 588358;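 active means binding more than 3 SD below its plate's average and above zero; inconclusive means below that plate limit but binding exactly zero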;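 further: hits lower antibody fragment binding to DSG3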
Runt-CBFb FRET = blocks binding of human RUNX1 Runt domain to CBFb; Q01196+Q13951; Cerulean-Runt/Venus-CBFb FRET ratio 530/480, 1 h; inhibition, % at 20 µM; 220,000 compounds, 0.46% hits;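 active means inhibition over about 50% at 20 µM in the single-dose screen, limit read from the data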;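 further: 0% = DMSO wells and 100% = excess unlabeled CBFb competitor control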
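Reagent – Venus-CBFb binding partner, 100 nM · Assay system – Cerulean-tagged RUNX1 Runt domain (FRET donor) fusion protein · Input – 100 nM per protein · Incubation – two 1 h room-temperature incubations shielded from light · Measured by – FRET fluorescence · Medium – Tris buffer pH 7.5 with salts and BSA · Benchmarks – unlabeled CBFb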
Hck Nef conf = confirmation of Hck-Nef kinase inhibitors; shares compounds with Hck-Nef inh; 1,300 compounds, 28% hits; calls only at 10 µM; Recombinant Hck-YEEI:Nef, Z-Lyte FRET kinase assay;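 active means average inhibition of at least 50%, with Z-scores no higher than 3 in both the phospho-tyrosine peptide and fluorescence counterscreens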
* hit, by the source's call.

How did CCC(C(=O)Nc1cccc(C(=O)O)c1C)c1ccccc1 (configuration not stated) do in these assays?
Hck-Nef inh: 6; RanGTP-Imp inh: 1; pCIP destab: -3; Runt-SMMHC FRET: 3; DSG3 Ab inh: 100; Runt-CBFb FRET: 0

What do the screens show for `CC(=O)n1cc([C@H]2C=C(C(=O)NCc3ccccc3)O[C@@H](OCc3ccc(CO)cc3)C2)c2ccccc21`?
Hck-Nef inh: 53*; RanGTP-Imp inh: -1; pCIP destab: -19; Runt-SMMHC FRET: -3; DSG3 Ab inh: 109; Runt-CBFb FRET: -1; Hck Nef conf: active

Results for CCc1nnc(NS(=O)(=O)c2ccc(NC(=S)NC(=O)/C=C/c3ccc(C(C)C)cc3)cc2)s1 ?
Hck-Nef inh: 65*; RanGTP-Imp inh: -5; pCIP destab: -2; Runt-SMMHC FRET: -83; DSG3 Ab inh: 102; Runt-CBFb FRET: -47; Hck Nef conf: active

How did CCOc1ccc(N2CC(O)=C(c3nc4ccccc4c(=O)[nH]3)C2=N)cc1 do in these assays?
Hck-Nef inh: 55*; RanGTP-Imp inh: -1; pCIP destab: -4; Runt-SMMHC FRET: -5; DSG3 Ab inh: 104; Runt-CBFb FRET: -1; Hck Nef conf: inactive

What do the screens show for `COC(=O)c1ccccc1S(=O)(=O)N1CCC(C(=O)OC(C)C(=O)N(C)Cc2ccccc2)CC1` (configuration not stated)?
DSG3 Ab inh: 94

What do the screens show for `NS(=O)(=O)c1ccc(CCNC(=O)COC(=O)C2CCN(c3ccc(C(F)(F)F)cn3)CC2)cc1`?
DSG3 Ab inh: 106

How did O=C(Nc1ccc(Cl)c(Cl)c1)Nc1ccc([N+](=O)[O-])cn1 do in these assays?
Hck-Nef inh: 33; RanGTP-Imp inh: 1; pCIP destab: 7; Runt-SMMHC FRET: -7; DSG3 Ab inh: 88; Runt-CBFb FRET: 0

How did O=C(C1=NN[C@@H]2C(=O)N(c3cccc(C(F)(F)F)c3)C(=O)[C@H]12)c1cnccn1 do in these assays?
Hck-Nef inh: 52*; RanGTP-Imp inh: 2; pCIP destab: 8; Runt-SMMHC FRET: 2; Runt-CBFb FRET: 1; Hck Nef conf: inactive

What do the screens show for `COc1ccccc1C(CNC(=O)CN1C(=O)NC(C)(c2ccc3ccccc3c2)C1=O)N1CCCC1` (configuration not stated)?
DSG3 Ab inh: 109

Results for CCOc1ccc(N2CC(C(=O)Nc3ccccc3C(=O)N3CCOCC3)CC2=O)cc1 (configuration not stated) ?
RanGTP-Imp inh: -13; pCIP destab: -8

How did Cc1cccc(Oc2ccc(Cl)cc2N)c1 do in these assays?
Hck-Nef inh: 25; RanGTP-Imp inh: -1; pCIP destab: 3; Runt-SMMHC FRET: -3; DSG3 Ab inh: 106; Runt-CBFb FRET: -2

How did CCOC(=O)c1sc(CS(=O)(=O)c2ccc(Cl)cc2)nc1C do in these assays?
Hck-Nef inh: 16; RanGTP-Imp inh: 8; pCIP destab: 4; Runt-SMMHC FRET: -11; DSG3 Ab inh: 98; Runt-CBFb FRET: 2

How did C#CCN(C[C@H]1[C@H](OC(=O)Nc2c(C)noc2C)[C@H](OC(=O)Nc2c(C)noc2C)C[C@@H](C(=O)OC)[C@H]1C(=O)OC)S(=O)(=O)c1ccc(C)cc1 do in these assays?
DSG3 Ab inh: 102

Results for CCN(CC(=O)Nc1ccc(C)c(F)c1)CC(=O)NC(C)(C)C ?
Hck-Nef inh: -6; RanGTP-Imp inh: -4; pCIP destab: -2; Runt-SMMHC FRET: -5; DSG3 Ab inh: 85; Runt-CBFb FRET: -1

How did Cc1nc2ccccc2c2ncccc12 do in these assays?
RanGTP-Imp inh: 3; pCIP destab: 2; DSG3 Ab inh: 121

How did COc1ccc([N+](=O)[O-])cc1NC(=O)C(C)OC(=O)CSC(C)C(=O)Nc1cc(C)on1 (configuration not stated) do in these assays?
RanGTP-Imp inh: -2; DSG3 Ab inh: 107

What do the screens show for `CCCOc1ccccc1C1C(C(=O)OC)=CN(C(C)C)C=C1C(=O)OC`?
Hck-Nef inh: 68*; RanGTP-Imp inh: 115*; pCIP destab: -15; Runt-SMMHC FRET: 58*; Runt-CBFb FRET: 86*

Results for COc1ccc(-c2noc(CSc3nc(-c4ccccc4)cc(=O)[nH]3)n2)cc1OC ?
Hck-Nef inh: 54*; RanGTP-Imp inh: 0; pCIP destab: -4; Runt-SMMHC FRET: 0; DSG3 Ab inh: 110; Runt-CBFb FRET: -3; Hck Nef conf: inactive

What do the screens show for `C=CCn1c(NS(=O)(=O)c2ccccc2)c(S(=O)(=O)c2ccc(C)cc2)c2nc3ccccc3nc21`?
Hck-Nef inh: 83*; RanGTP-Imp inh: 76*; pCIP destab: -4; Runt-SMMHC FRET: 4; DSG3 Ab inh: 115; Runt-CBFb FRET: 1; Hck Nef conf: inactive

What do the screens show for `O=C(Nc1cccc(NC(=O)c2ccc(Br)o2)n1)c1ccc(Br)o1`?
Hck-Nef inh: 98*; RanGTP-Imp inh: 3; pCIP destab: 0; Runt-SMMHC FRET: -3; DSG3 Ab inh: 100; Runt-CBFb FRET: 0; Hck Nef conf: inactive

How did Cc1ccc(NC(=O)CN2C(=O)S/C(=C/c3ccc(O)c([N+](=O)[O-])c3)C2=O)cc1C do in these assays?
Hck-Nef inh: 64*; pCIP destab: 7; Runt-SMMHC FRET: -22; DSG3 Ab inh: 102; Runt-CBFb FRET: -11; Hck Nef conf: active

What do the screens show for `CC(=O)c1cccc(NC(=O)CC2S/C(=N/N=C/c3ccccc3)NC2=O)c1` (configuration not stated)?
Hck-Nef inh: 53*; RanGTP-Imp inh: 3; pCIP destab: 2; Runt-SMMHC FRET: -2; DSG3 Ab inh: 95; Runt-CBFb FRET: -3; Hck Nef conf: inactive

How did COc1ccccc1NS(=O)(=O)c1cccc(-n2c(O)c(C=Nc3ccccc3C(=O)O)c3ccccc3c2=O)c1 do in these assays?
Hck-Nef inh: 62*; RanGTP-Imp inh: 2; pCIP destab: -10; Runt-SMMHC FRET: 3; DSG3 Ab inh: 96; Runt-CBFb FRET: -3; Hck Nef conf: inactive

What do the screens show for `O=C(NCCCN1CCOCC1)c1cc(S(=O)(=O)N2CCOCC2)ccc1Cl`?
DSG3 Ab inh: 88

What do the screens show for `CC1(C2CC2)NC(=O)N(CC(=O)Nc2ccc(F)cc2F)C1=O` (configuration not stated)?
DSG3 Ab inh: 90

How did CC(=O)c1cccc(NC(=O)Cn2cnc(S(=O)(=O)N3CCC(C)CC3)c2)c1 do in these assays?
RanGTP-Imp inh: -1; pCIP destab: -15; DSG3 Ab inh: 82*

Results for Cc1ccsc1/C=N/Nc1ncnc2nc[nH]c12 ?
Hck-Nef inh: 76*; RanGTP-Imp inh: -3; pCIP destab: -55; Runt-SMMHC FRET: -5; DSG3 Ab inh: 95; Runt-CBFb FRET: 2; Hck Nef conf: active

What do the screens show for `COc1ccccc1C(=O)NNC(=O)C(=O)NC(C)C`?
Hck-Nef inh: 59*; RanGTP-Imp inh: -2; pCIP destab: 0; DSG3 Ab inh: 105; Hck Nef conf: inactive
